Laboratory results taken from ChEMBL document CHEMBL1629550 (Antimicrob Agents Chemother, 2008).
Calls of active or inactive are those of the source. No cut-off for these calls is given here.

Key:
Listeria monocytogenes [1] = experiment: Antibacterial activity against Listeria monocytogenes EGD-e in BALB/c mouse central nervous system listeriosis model assessed as mouse survival at 50 mg/kg, ip administered 36 hrs postinfection every 12 hrs for 5 days measured after 2 months; type: functional, organism-based; set-up: dose 50 mg/kg
Method in brief: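 BALB/c females were infected i.v. with 1 × 10^5 EGD-e. Starting 36 h after infection, they were dosed i.p. at 50 mg·kg−1 every 12 h for 5 days (n = 20); saline controls n = 5. Deaths were checked twice daily from 36 h post-infection. Survivors were followed for 2 months for relapse, and survival was analysed by Kaplan-Meier.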

Listeria monocytogenes [2] = experiment: Antibacterial activity against Listeria monocytogenes EGD-e in BALB/c mouse central nervous system listeriosis model assessed as reduction in bacterial count in liver at 50 mg/kg, ip administered 36 hrs postinfection as single dose measured within 6 hr; type: functional, organism-based; set-up: dose 50 mg/kg
Method in brief: (§1)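 Female BALB/c mice (7–8 weeks) were infected i.v. with 1 × 10^5 EGD-e and given one i.p. dose of 50 mg·kg−1 at 36 h; saline was given to controls. Groups of three were sampled at 1, 6, 24 and 48 h. Blood and homogenized liver, spleen and brain were serially diluted 10-fold on BHI agar and counted after 24 h at 37°C. Results are mean ± SE log10 CFU/organ or per ml blood.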

Listeria monocytogenes [3] = experiment: Antibacterial activity against Listeria monocytogenes EGD-e in BALB/c mouse central nervous system listeriosis model assessed as log reduction in bacterial CFU per ml of blood at 50 mg/kg, ip administered 36 hrs postinfection as single dose measured within 1 hr; type: functional; settings: route intraperitoneal; method in brief: as §1
Listeria monocytogenes [4] = experiment: Antibacterial activity against Listeria monocytogenes EGD-e in BALB/c mouse central nervous system listeriosis model assessed as increase in mouse survival at 50 mg/kg, ip administered 36 hrs postinfection as single dose; type: functional; settings: route intraperitoneal
Method in brief: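 Female BALB/c mice, 7–8 weeks old, were infected via the lateral tail vein with 1 × 10^5 EGD-e in 0.5 ml saline. At 36 h they received a single 50 mg·kg−1 i.p. dose in isotonic saline (0.1 ml), with n = 12. Controls got saline (n = 5). Death was checked twice daily from 36 h, and survivors were followed 2 months. Results were plotted as Kaplan-Meier estimates.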

Listeria monocytogenes [5] = experiment: Antibacterial activity against Listeria monocytogenes EGD-e in BALB/c mouse central nervous system listeriosis model assessed as increase in mouse survival at 50 mg/kg, ip administered 36 hrs postinfection every 12 hrs for 5 days; type: functional; settings: route intraperitoneal
Method in brief: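 Female BALB/c mice, 7–8 weeks old, were infected i.v. via the tail vein with 1 × 10^5 EGD-e in 0.5 ml saline. From 36 h they received 50 mg·kg−1 i.p. in isotonic saline (0.1 ml) every 12 h for 5 days, with n = 20. Controls got saline (n = 5). Death was checked twice daily, and survivors were followed 2 months for relapse. Results were plotted as Kaplan-Meier estimates.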

Listeria monocytogenes [6] = experiment: Antibacterial activity against Listeria monocytogenes EGD-e in BALB/c mouse central nervous system listeriosis model assessed as reduction in bacterial count in spleen at 50 mg/kg, ip administered 36 hrs postinfection as single dose measured within 6 hr; type: functional, organism-based; set-up: dose 50 mg/kg; method in brief: as §1
[7] = Cmax in plasma in Listeria monocytogenes EGD-e infected BALB/c mouse central nervous system listeriosis model at 50 mg/kg, ip administered 36 hrs postinfection as single dose; type: ADME, organism-based; set-up: dose 50 mg/kg, route intraperitoneal
Method in brief: (§2)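 Female BALB/c mice, 7–8 weeks old, were infected i.v. via the tail vein with 1 × 10^5 EGD-e. At 36 h they received one i.p. dose of 50 mg·kg−1 in isotonic saline. Groups of six were killed at 0–480 min. Blood-cleared brain homogenate and plasma were deproteinized with acetonitrile, with ciprofloxacin as internal standard, and analysed by reverse-phase HPLC with fluorescence detection (ex 290/em 550 nm). Cmax was read from the curves; AUC24 was calculated by the trapezoidal rule.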

Listeria monocytogenes [8] = experiment: Antibacterial activity against Listeria monocytogenes EGD-e in BALB/c mouse central nervous system listeriosis model assessed as reduction in bacterial count in spleen at 50 mg/kg, ip administered 36 hrs postinfection as single dose measured within 1 hr; type: functional, organism-based; set-up: dose 50 mg/kg; method in brief: as §1
Listeria monocytogenes [9] = experiment: Antibacterial activity against Listeria monocytogenes EGD-e in BALB/c mouse central nervous system listeriosis model assessed as reduction in bacterial count in liver at 50 mg/kg, ip administered 36 hrs postinfection as single dose measured within 1 hr; type: functional, organism-based; set-up: dose 50 mg/kg; method in brief: as §1
[10] = AUC (24 hrs) in plasma in Listeria monocytogenes EGD-e infected BALB/c mouse central nervous system listeriosis model at 50 mg/kg, ip administered 36 hrs postinfection as single dose; type: ADME, organism-based; set-up: time < 24 hr, dose 50 mg/kg, route intraperitoneal; method in brief: as §2

Structure (SMILES)	Activity (Listeria monocytogenes [1])	Activity (Listeria monocytogenes [2])	FC (Listeria monocytogenes [3])	Time (Listeria monocytogenes [4]) [h]	Activity (Listeria monocytogenes [5]) [%]	Activity (Listeria monocytogenes [6])	Cmax [7] [ng/mL]	Activity (Listeria monocytogenes [8])	Activity (Listeria monocytogenes [9])	AUC at 24 h [10] [ng·h/mL]
CC1(C)S[C@@H]2[C@H](NC(=O)[C@H](N)c3ccc(O)cc3)C(=O)N2[C@H]1C(=O)O [AMOXICILLIN]	Active	Active	1	12	75	Active	–	–	–	–
COc1c(N2C[C@@H]3CCCN[C@@H]3C2)c(F)cc2c(=O)c(C(=O)O)cn(C3CC3)c12 [MOXIFLOXACIN]	Active	–	–	24	100	–	17300	Active	Active	27100
